≈ marks a conversion by molar mass, not a printed value.

Holding throughout (type): functional
Test [1] relates to Enterococcus faecium. As to the kind of experiment: Antibacterial activity against Enterococcus faecium L569 expressing VanA gene after 24 hrs by broth microdilution method. In a few lines: (§1)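 CLSI broth microdilution MIC in Müller Hinton broth with 20 mg/L CaCl2 and 10 mg/L MgCl2. Compounds were dissolved in DMSO and diluted in medium just before testing. Inoculum was 5 × 10^5 cfu/mL, incubated 24 h at 37 °C. MIC was the lowest concentration giving complete suppression of visible growth. Strains came from ATCC or an in-house collection (L-prefix).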
(Broth dilution looks for growth in wells or tubes with falling amounts of substance.)

For test [2], the system named is Enterococcus faecium. As to the kind of experiment: Antibacterial activity against Enterococcus faecium L568 expressing VanS gene after 24 hrs by broth microdilution method. The method in brief:
as §1

Test [3] has as its system Enterococcus faecalis. The experiment in a line: Antibacterial activity against Enterococcus faecalis L560 expressing VanA gene after 24 hrs by broth microdilution method. In a few lines: as §1
For test [4], the system named is Enterococcus faecalis. The experiment in a line: Antibacterial activity against Enterococcus faecalis L559 expressing VanS gene after 24 hrs by broth microdilution method. The method in brief:
as §1

For a further test, the system named is Streptococcus pyogenes. As to the kind of experiment: Antibacterial activity against Streptococcus pyogenes L49 after 24 hrs by broth microdilution method.
A further test deals with Streptococcus pneumoniae. The experiment in a line: Antibacterial activity against Streptococcus pneumoniae ATCC 49619 after 24 hrs by broth microdilution method.
In test [5] the test system is Staphylococcus aureus. The experiment in a line: Antibacterial activity against Staphylococcus aureus GISA L3798 after 24 hrs by broth microdilution method. The method in brief:
(§2)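 Broth microdilution per CLSI in Müller Hinton broth with 20 mg/L CaCl2 and 10 mg/L MgCl2. Inoculum 5 × 10^5 cfu/mL, 24 h at 37 °C. Compounds dissolved in DMSO and diluted in medium just before testing. MIC taken as lowest concentration giving complete suppression of visible growth.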

For test [6], the system named is Staphylococcus aureus. The experiment in a line: Antibacterial activity against methicillin-resistant Staphylococcus aureus ND035208 after 24 hrs by broth microdilution method. The method in brief: as §2
The subject of test [7] is Staphylococcus aureus. As to the kind of experiment: Antibacterial activity against methicillin-sensitive Staphylococcus aureus L819/ATCC 19636 after 24 hrs by broth microdilution method. In a few lines: as §1

Usually MIC stands for the lowest concentration found to suppress growth. Low readings indicate greater potency, high ones weaker potency. With `C=C1NC(=O)[C@H](Cc2c[nH]c3ccc(Cl)cc23)NC(=O)[C@@H](NC(=O)/C(=C/C)NC(=O)[C@@H](N)C(C)C)CSC[C@@H](C(=O)N[C@@H]2C(=O)N3CCC[C@H]3C(=O)NCC(=O)N[C@H](C(=O)N[C@H](C(=O)N[C@H]3CSC[C@@H]4NC(=O)[C@H](CC(=O)O)NC(=O)[C@H](CSC[C@@H]5NC(=O)[C@H](Cc6ccccc6)NC(=O)[C@H](CS/C=C\NC5=O)NC4=O)NC(=O)CNC(=O)CNC(=O)CNC(=O)[C@@H]4CCCN4C3=O)[C@@H](C)O)CSC2C)NC(=O)[C@H](CC(C)C)NC1=O` (stereo not given in full), the minimal inhibitory concentration (MIC) was 8 µg/mL (≈ 3.61 µM) against Enterococcus faecium [1] (L569, 24 h); 8 µg/mL (≈ 3.61 µM) against Enterococcus faecium [2] (L568, 24 h); 4 µg/mL (≈ 1.8 µM) against Enterococcus faecalis [3] (L560, 24 h); 8 µg/mL (≈ 3.61 µM) with Enterococcus faecalis [4] (L559, 24 h); ≤ 0.001 µg/mL against Streptococcus pyogenes (L49, 24 h); 0.03 µg/mL (≈ 0.0135 µM) against Streptococcus pneumoniae (ATCC 49619, 24 h). Also, the MIC worked out at 4 µg/mL (≈ 1.8 µM) against Staphylococcus aureus [5] (GISA L3798, 24 h); 4 µg/mL (≈ 1.8 µM) in the test with Staphylococcus aureus [6] (ND035208, 24 h); 0.5 µg/mL (≈ 0.225 µM) with Staphylococcus aureus [7] (L819/ATCC 19636, 24 h).
In the case of `C=C1NC(=O)[C@H](Cc2c[nH]c3ccc(Cl)cc23)NC(=O)[C@@H](NC(=O)/C(=C/C)NC(=O)[C@@H](N)C(C)C)CSC[C@@H](C(=O)N[C@@H]2C(=O)N3CCC[C@H]3C(=O)NCC(=O)N[C@H](C(=O)N[C@H](C(=O)N[C@H]3CSC[C@@H]4NC(=O)[C@H](CC(=O)O)NC(=O)[C@H](CSC[C@@H]5NC(=O)[C@H](Cc6ccccc6)NC(=O)[C@H](CS/C=C\NC5=O)NC4=O)NC(=O)CNC(=O)CNC(=O)CNC(=O)[C@@H]4C(O)C(O)CN4C3=O)[C@@H](C)O)CSC2C)NC(=O)[C@H](CC(C)C)NC1=O` (stereo not given in full), the minimum inhibitory concentration (MIC) against Enterococcus faecium [1] (L569, 24 h) is 4 µg/mL (≈ 1.78 µM); with Enterococcus faecium [2] (L568, 24 h) it was 4 µg/mL (≈ 1.78 µM); in the test on Enterococcus faecalis [3] (L560, 24 h) it was 1 µg/mL (≈ 0.444 µM); in the test on Enterococcus faecalis [4] (L559, 24 h) it was 2 µg/mL (≈ 0.889 µM); against Streptococcus pyogenes (L49, 24 h), ≤ 0.001 µg/mL; against Streptococcus pneumoniae (ATCC 49619, 24 h) it was 0.015 µg/mL (≈ 0.00667 µM). In addition, the MIC turned out to be 1 µg/mL (≈ 0.444 µM) with Staphylococcus aureus [5] (GISA L3798, 24 h); 1 µg/mL (≈ 0.444 µM) against Staphylococcus aureus [6] (ND035208, 24 h); 0.25 µg/mL (≈ 0.111 µM) against Staphylococcus aureus [7] (L819/ATCC 19636, 24 h).
Turning to `C=C1NC(=O)[C@H](Cc2c[nH]c3ccccc23)NC(=O)[C@@H](NC(=O)/C(=C/C)NC(=O)[C@@H](N)C(C)C)CSC[C@@H](C(=O)N[C@@H]2C(=O)N3CCC[C@H]3C(=O)NCC(=O)N[C@H](C(=O)N[C@H](C(=O)N[C@H]3CSC[C@@H]4NC(=O)[C@H](CC(=O)O)NC(=O)[C@H](CSC[C@@H]5NC(=O)[C@H](Cc6ccccc6)NC(=O)[C@H](CS/C=C\NC5=O)NC4=O)NC(=O)CNC(=O)CNC(=O)CNC(=O)[C@@H]4CCCN4C3=O)[C@@H](C)O)CSC2C)NC(=O)[C@H](CC(C)C)NC1=O` (stereo not given in full), the minimal inhibitory concentration (MIC) in the test on Enterococcus faecium [1] (L569, 24 h) is 32 µg/mL (≈ 14.7 µM); against Enterococcus faecium [2] (L568, 24 h), 32 µg/mL (≈ 14.7 µM); with Enterococcus faecalis [3] (L560, 24 h), 32 µg/mL (≈ 14.7 µM); against Enterococcus faecalis [4] (L559, 24 h) it was 64 µg/mL (≈ 29.3 µM); against Streptococcus pyogenes (L49, 24 h), ≤ 0.03 µg/mL; in the test on Streptococcus pneumoniae (ATCC 49619, 24 h) it was ≤ 0.03 µg/mL. In addition, the MIC against Staphylococcus aureus [5] (GISA L3798, 24 h) worked out at 16 µg/mL (≈ 7.33 µM); in the test with Staphylococcus aureus [6] (ND035208, 24 h) it was 8 µg/mL (≈ 3.66 µM); against Staphylococcus aureus [7] (L819/ATCC 19636, 24 h), 4 µg/mL (≈ 1.83 µM).
Consider GENTAMICIN, for which the MIC against Enterococcus faecium [1] came out at 16 µg/mL; with Enterococcus faecium [2], 16 µg/mL; against Enterococcus faecalis [3], 4 µg/mL; against Enterococcus faecalis [4] it was 4 µg/mL; against Streptococcus pyogenes, 16 µg/mL; in the test on Streptococcus pneumoniae it was 8 µg/mL. The figures for the MIC against Staphylococcus aureus [5], in the test on Staphylococcus aureus [6] and with Staphylococcus aureus [7] were 0.02 µg/mL, > 128 µg/mL and 1 µg/mL, respectively.
In the case of `C=C1NC(=O)[C@H](Cc2c[nH]c3ccc(Cl)cc23)NC(=O)[C@@H](NC(=O)/C(=C/C)NC(=O)[C@@H](N)C(C)C)CSC[C@@H](C(=O)N[C@@H]2C(=O)N3CCC[C@H]3C(=O)NCC(=O)N[C@H](C(=O)N[C@H](C(=O)N[C@H]3CSC[C@@H]4NC(=O)[C@H](CC(=O)O)NC(=O)[C@H](CSC[C@@H]5NC(=O)[C@H](Cc6ccccc6)NC(=O)[C@H](CS/C=C\NC5=O)NC4=O)NC(=O)CNC(=O)CNC(=O)CNC(=O)[C@@H]4CC(O)CN4C3=O)[C@@H](C)O)CSC2C)NC(=O)[C@H](CC(C)C)NC1=O` (stereo not given in full), the MIC is 4 µg/mL (≈ 1.79 µM) against Enterococcus faecium [1] (L569, 24 h); 4 µg/mL (≈ 1.79 µM) against Enterococcus faecium [2] (L568, 24 h); 2 µg/mL (≈ 0.895 µM) against Enterococcus faecalis [3] (L560, 24 h); 2 µg/mL (≈ 0.895 µM) in the test on Enterococcus faecalis [4] (L559, 24 h); ≤ 0.001 µg/mL against Streptococcus pyogenes (L49, 24 h); 0.03 µg/mL (≈ 0.0134 µM) in the test on Streptococcus pneumoniae (ATCC 49619, 24 h). Moreover, the minimum inhibitory concentration (MIC) is 2 µg/mL (≈ 0.895 µM) against Staphylococcus aureus [5] (GISA L3798, 24 h); 1 µg/mL (≈ 0.448 µM) in the test on Staphylococcus aureus [6] (ND035208, 24 h); 0.25 µg/mL (≈ 0.112 µM) against Staphylococcus aureus [7] (L819/ATCC 19636, 24 h).

For the origin of these results see ChEMBL document CHEMBL3102785, “Characterization of the congeners in the lantibiotic NAI-107 complex” (2014).
